Activity calls are given as the source filed them. The rule behind the calls is not given here.
Assays:
[1] = test system: Caulobacter vibrioides; assay: Effect on DNA damage repair in Caulobacter vibrioides lacking uvrA expression assessed as decrease in cell survival rate upto 1 ug/ml and measured after 2 days by agar dilution method; assay type: functional, organism-based; conditions: dose <= 1.0 µg/ml, time 2.0 day
[2] = Binding affinity to GC-rich 5'-fluoro and 3'-TAMRA tagged 5'-TAT-AGG-GAC-AGC-CCT-ATA-3' hairpin DNA (unknown origin) assessed as thermal stabilization by measuring change in melting temperature at 1 uM incubated for 24 hrs by FRET analysis
Summary of the method: (§1)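 Fluorophore/quencher-tagged hairpin DNA, AT-rich (Sequence 1) or GC-rich (Sequence 2), incubated with compound for 3 h or 24 h, then thermally melted. Melt curves were compared against a DNA-only control for the same sequence. Each reaction was run in triplicate.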

[3] = test system: Caulobacter vibrioides; assay: Effect on DNA damage repair in Caulobacter vibrioides lacking recA expression assessed as decrease in cell survival rate upto 1 ug/ml and measured after 2 days by agar dilution method; assay type: functional, organism-based; conditions: dose <= 1.0 µg/ml, time 2.0 day
[4] = test system: Caulobacter vibrioides; assay: Effect on DNA damage repair in Caulobacter vibrioides lacking alkB expression assessed as decrease in cell survival rate upto 1 ug/ml and measured after 2 days by agar dilution method; assay type: functional, organism-based; conditions: dose <= 1.0 µg/ml, time 2.0 day
Summary of the method: (§2)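 Survival of Caulobacter wild type, ΔmutL and ΔalkB strains was tested across increasing drug doses. Cultures were serially diluted and spotted, and growth was scored along the dilution series. At least three independent experiments were run per strain, with mean and SEM of all repeats plotted.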

[5] = test system: Caulobacter vibrioides; assay: Effect on DNA damage repair in Caulobacter vibrioides lacking mutL expression assessed as decrease in cell survival rate upto 1 ug/ml and measured after 2 days by agar dilution method; assay type: functional, organism-based; conditions: dose <= 1.0 µg/ml, time 2.0 day; summary of the method: as §2
[6] = test system: Caulobacter vibrioides; assay: Effect on DNA damage repair in Caulobacter vibrioides lacking recN expression and expressing Gam-GFP reporter system assessed as fold increase in double stranded break by measuring Gam localization in cells at 0.5 ug/ml and measured after 2 hrs by fluorescence analysis; conditions: dose 0.5 µg/ml
[7] = test system: Caulobacter vibrioides; assay: Effect on DNA damage repair in Caulobacter vibrioides expressing Gam-GFP reporter system assessed as increase in double stranded break by measuring Gam localization in cells at 0.5 ug/ml and measured after 2 hrs by fluorescence analysis; assay type: functional; conditions: dose 0.5 µg/ml
Summary of the method: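 Wild-type Caulobacter carrying a Gam-GFP reporter; after drug treatment, cells imaged by fluorescence microscopy and percentage of cells with Gam-GFP foci scored ([…] cells). Three independent experiments; mean and SD reported.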

[8] = Binding affinity to AT-rich 5'-fluoro and 3'-TAMRA tagged 5'-TAT-ATA-TAG-ATA-TTT-TTT-TAT-CTA-TAT-ATA-3' hairpin DNA (unknown origin) assessed as thermal stabilization by measuring change in melting temperature at 1 uM incubated for 3 hrs by FRET analysis; summary of the method: as §1
[9] = test system: Caulobacter vibrioides; assay: Induction of DNA damage in Caulobacter vibrioides assessed as accumulation of SOS-induced YFP at 0.5 ug/ml incubated upto 2 hrs by fluorescence microscopy; assay type: functional, organism-based; conditions: dose 0.5 µg/ml
[10] = Binding affinity to GC-rich 5'-fluoro and 3'-TAMRA tagged 5'-TAT-AGG-GAC-AGC-CCT-ATA-3' hairpin DNA (unknown origin) assessed as thermal stabilization by measuring change in melting temperature at 1 uM incubated for 3 hrs by FRET analysis; summary of the method: as §1
[11] = test system: Caulobacter vibrioides; assay: Induction of DNA damage in Caulobacter vibrioides assessed as increase in cell death upto 1 ug/ml and measured after 2 days by agar dilution method; assay type: functional, organism-based; conditions: dose <= 1.0 µg/ml, time 2.0 day, DDE = dose-dependent effect
[12] = Binding affinity to AT-rich 5'-fluoro and 3'-TAMRA tagged 5'-TAT-ATA-TAG-ATA-TTT-TTT-TAT-CTA-TAT-ATA-3' hairpin DNA(unknown origin) assessed as thermal stabilization by measuring change in melting temperature at 1 uM incubated for 24 hrs by FRET analysis; summary of the method: as §1
[13] = test system: Caulobacter vibrioides; assay: Effect on DNA damage repair in Caulobacter vibrioides lacking uvrA expression and expressing Gam-GFP reporter system assessed as fold increase in double stranded break by measuring Gam localization in cells at 0.5 ug/ml and measured after 2 hrs by fluorescence analysis; assay type: functional; conditions: dose 0.5 µg/ml
[14] = test system: Caulobacter vibrioides; assay: Effect on DNA damage repair in Caulobacter vibrioides assessed as fold change as increase in rifampicin resistance colonies at 2 ug/ml incubated for 0.5 hrs followed by culture in new media and treated with rifampicin and measured after 48 hrs by colony formation assay; assay type: functional; conditions: dose 2 µg/ml
Summary of the method: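 Caulobacter cells exposed to drug; rifampicin-resistant colony counts expressed as fold change relative to untreated control (no DNA damage). Three independent experiments; mean and SD reported.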

[15] = test system: Caulobacter vibrioides; assay: Effect on DNA damage repair in Caulobacter vibrioides expressing Gam-GFP reporter system assessed as increase in double stranded break by measuring Gam localization in cells at 25 to 50 ug/ml and measured after 2 hrs by fluorescence analysis; assay type: functional, organism-based; conditions: dose 25-50 µg/ml
[16] = test system: Caulobacter vibrioides; assay: Effect on DNA damage repair in Caulobacter vibrioides lacking recR expression assessed as decrease in cell survival rate upto 1 ug/ml and measured after 2 days by agar dilution method; assay type: functional, organism-based; conditions: dose <= 1.0 µg/ml, time 2.0 day
[17] = test system: Caulobacter vibrioides; assay: Effect on DNA damage repair in Caulobacter vibrioides lacking recF expression assessed as decrease in cell survival rate upto 1 ug/ml and measured after 2 days by agar dilution method; assay type: functional, organism-based; conditions: dose <= 1.0 µg/ml, time 2.0 day
[18] = test system: Caulobacter vibrioides; assay: Induction of DNA damage in Caulobacter vibrioides assessed as accumulation of SOS-induced YFP at 1 ug/ml incubated upto 2 hrs by fluorescence microscopy; assay type: functional, organism-based; conditions: dose 1.0 µg/ml
[19] = test system: Caulobacter vibrioides; assay: Effect on DNA damage repair in Caulobacter vibrioides lacking recN expression and expressing Gam-GFP reporter system assessed as fold increase in double stranded break by measuring Gam localization in cells at 2 ug/ml and measured after 2 hrs by fluorescence analysis; conditions: dose 2 µg/ml
[20] = test system: Caulobacter vibrioides; assay: Effect on DNA damage repair in Caulobacter vibrioides lacking DnaE2 expression assessed as decrease in cell survival rate upto 1 ug/ml and measured after 2 days by agar dilution method; assay type: functional, organism-based; conditions: dose <= 1.0 µg/ml, time 2.0 day
[21] = test system: Caulobacter vibrioides; assay: Effect on DNA damage repair in Caulobacter vibrioides lacking recN expression assessed as decrease in cell survival rate upto 1 ug/ml and measured after 2 days by agar dilution method; assay type: functional, organism-based; conditions: dose <= 1.0 µg/ml, time 2.0 day
[22] = test system: Caulobacter vibrioides; assay: Effect on DNA damage repair in Caulobacter vibrioides lacking recO expression assessed as decrease in cell survival rate upto 1 ug/ml and measured after 2 days by agar dilution method; assay type: functional, organism-based; conditions: dose <= 1.0 µg/ml, time 2.0 day
[23] = test system: Caulobacter vibrioides; assay: Effect on DNA damage repair in Caulobacter vibrioides lacking uvrA expression and expressing Gam-GFP reporter system assessed as fold increase in double stranded break by measuring Gam localization in cells at 1 ug/ml and measured after 2 hrs by fluorescence analysis; assay type: functional; conditions: dose 1 µg/ml
[24] = test system: Caulobacter vibrioides; assay: Effect on DNA damage repair in Caulobacter vibrioides lacking addAB expression assessed as decrease in cell survival rate upto 1 ug/ml and measured after 2 days by agar dilution method; assay type: functional, organism-based; conditions: dose <= 1.0 µg/ml, time 2.0 day
[25] = test system: Caulobacter vibrioides; assay: Effect on DNA damage repair in Caulobacter vibrioides expressing Gam-GFP reporter system assessed as increase in double stranded break by measuring Gam localization in cells at 2 ug/ml and measured after 2 hrs by fluorescence analysis; assay type: functional; conditions: dose 2 µg/ml
Summary of the method: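 Wild-type Caulobacter carrying a Gam-GFP reporter was drug-treated and imaged by fluorescence microscopy. The readout was the percentage of cells with Gam-GFP foci, counting […] cells. Mean and SD are from three independent experiments.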

[26] = test system: Caulobacter vibrioides; assay: Effect on DNA damage repair in Caulobacter vibrioides lacking recA, lexA and sidA expression assessed as decrease in cell survival rate upto 1 ug/ml and measured after 2 days by agar dilution method; assay type: functional, organism-based; conditions: dose <= 1.0 µg/ml, time 2.0 day

For `COS(C)(=O)=O`, the Activity [1] was “Active”.

In the case of `CO[C@@]12[C@H](COC(N)=O)C3=C(C(=O)C(C)=C(N)C3=O)N1C[C@@H]1N[C@@H]12` [MITOMYCIN], the ΔTm [2] is reported as 11.8 °C, the Activity [3] is reported as “Active” and the Activity [4] is reported as “Active”. The Activity [5] was “Active”, the “fold change (FC)” value [6] was 2 and the Activity [7] was 5%. The ΔTm [8] was 12.6 °C, the Activity [9] was “Active” and the ΔTm [10] was 11.5 °C. For the same compound, the Activity [11] was “Dde”, the ΔTm [12] was 12.8 °C and the Activity [13] was 10%. For the same compound, the “fold change (FC)” value [14] was 2.5.

In the case of `CCn1cc(C(=O)O)c(=O)c2cc(F)c(N3CCNCC3)cc21`, the Activity [15] is reported as “Active” and the Activity [1] is reported as “Active”.

With `COC(=O)c1cc(-c2ccc(NC(=O)c3cc(NC(=O)CCCOc4cc5c(cc4OC)C(=O)N4CCC[C@H]4C=N5)cn3C)cc2)cn1C` the Activity [16] was “Active”, the Activity [17] was “Active” and the ΔTm [2] was 17.4 °C. For the same compound, the Activity [18] was “Active”, the Activity [3] was “Active” and the Activity [4] was “Active”. For the same compound, the “fold change (FC)” value [19] was 2, the Activity [5] was “Active” and the Activity [1] was “Active”. For the same compound, the Activity [20] was “Active”, the Activity [21] was “Active” and the Activity [22] was “Active”. The Activity [23] was 40%, the ΔTm [8] was 15.7 °C and the ΔTm [10] was 16.3 °C. For the same compound, the Activity [11] was “Dde”, the ΔTm [12] was 18.5 °C and the Activity [24] was “Active”. The Activity [25] was 5% and the Activity [26] was “Active”.

Compound `COC(=O)c1cc(NC(=O)c2cc(NC(=O)CCCOc3cc4c(cc3OC)C(=O)N3CCC[C@H]3C=N4)cn2C)cn1C` has a ΔTm [2] of 19.2 °C, a ΔTm [8] of 18.9 °C and a ΔTm [10] of 18.6 °C. The ΔTm [12] was 21.1 °C.

In the case of `COC(=O)c1cc2cc(NC(=O)c3cc(NC(=O)CCCOc4cc5c(cc4OC)C(=O)N4CCC[C@H]4C=N5)cn3C)ccc2s1`, the Activity [16] is reported as “Active”, the Activity [17] is reported as “Active” and the ΔTm [2] is reported as 15.9 °C. The Activity [3] was “Active”, the Activity [4] was “Active” and the Activity [5] was “Active”. For the same compound, the Activity [1] was “Active”, the Activity [20] was “Active” and the Activity [21] was “Active”. For the same compound, the “fold change (FC)” value [6] was 2, the Activity [7] was 5% and the Activity [22] was “Active”. The ΔTm [8] was 14 °C, the Activity [9] was “Active” and the ΔTm [10] was 15.6 °C. For the same compound, the Activity [11] was “Dde”, the ΔTm [12] was 15.6 °C and the Activity [13] was 56%. For the same compound, the Activity [24] was “Active” and the Activity [26] was “Active”.
